Measured values from different studies.
Each line is one published result; the experiments were not run side by side.
Target: Serine/threonine-protein kinase DCLK2 (DCLK2, Homo sapiens, UniProt Q8N568)
Sequence (Q8N568 1-766, as in one of the studies): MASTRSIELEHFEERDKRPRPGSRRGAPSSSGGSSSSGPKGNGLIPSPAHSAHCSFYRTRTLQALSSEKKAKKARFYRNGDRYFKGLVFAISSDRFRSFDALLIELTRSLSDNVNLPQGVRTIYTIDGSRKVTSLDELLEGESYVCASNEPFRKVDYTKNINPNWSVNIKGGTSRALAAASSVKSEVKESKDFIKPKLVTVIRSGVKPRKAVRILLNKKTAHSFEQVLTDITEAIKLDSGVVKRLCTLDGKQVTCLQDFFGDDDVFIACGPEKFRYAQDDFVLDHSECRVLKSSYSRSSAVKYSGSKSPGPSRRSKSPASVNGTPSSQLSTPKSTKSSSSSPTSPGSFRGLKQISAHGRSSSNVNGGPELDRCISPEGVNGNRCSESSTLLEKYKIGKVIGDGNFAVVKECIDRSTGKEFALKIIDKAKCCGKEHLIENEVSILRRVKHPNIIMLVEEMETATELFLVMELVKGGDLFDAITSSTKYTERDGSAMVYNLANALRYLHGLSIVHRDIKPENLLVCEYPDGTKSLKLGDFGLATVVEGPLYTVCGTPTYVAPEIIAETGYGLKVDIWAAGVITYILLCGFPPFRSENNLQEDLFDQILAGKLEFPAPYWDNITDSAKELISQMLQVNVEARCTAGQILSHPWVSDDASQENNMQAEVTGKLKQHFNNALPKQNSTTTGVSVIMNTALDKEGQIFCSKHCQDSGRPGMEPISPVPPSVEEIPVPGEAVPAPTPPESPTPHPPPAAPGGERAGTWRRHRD

| SMILES | test | conditions | remaining binding [%] |
| --- | --- | --- | --- |
| O=C(NCC1CCOCC1)c1n[nH]cc1NC(=O)c1c(F)cccc1F | binding, competition with immobilised ligand | 1 µM | 100 |
| FC(F)(F)Oc1cccc(-c2cnc3ccc(-c4ccncc4)nn23)c1 | cell-free assay, competition with immobilised ligand | 5 µM | 100 |
| CCOCCn1cc(C(=O)Nc2ccc(-n3nc(-c4cccnc4)cc3C(F)(F)F)cn2)ccc1=O | cell-free assay, competition with immobilised ligand | 1 µM | 89 |
| COc1cnc(Nc2cccc(S(N)(=O)=O)c2)nc1N1CCN(c2ccccc2)CC1 | binding, competition with immobilised ligand | 1 µM | 92 |
| CN(C)c1ncc(F)c(-c2cnn3ncccc23)n1 | binding | 1 µM | 96 |
| CCC(=O)N[C@H]1CC[C@@H](C(=O)N(C)c2ccc(-c3nc4ccccc4o3)cc2)C1 | cell-free assay, competition with immobilised ligand | 1 µM | 98 |
| CC1CCCN1c1nccc(-c2cnn3ncccc23)n1 (stereo not shown) | binding | 1 µM | 100 |
| O=C(NCCCN1CCOCC1)c1ccc(Nc2nccc(-c3cc4ccccc4s3)n2)cc1 | binding, competition with immobilised ligand | 1 µM | 98 |
| Cc1cc(-n2nc(Cc3cc(F)cc(C(F)(F)F)c3)nc2C)ccc1C(N)=O | cell-free assay, competition with immobilised ligand | 1 µM | 100 |
| O=C(NCCCN1CCOCC1)c1ccc(Nc2ncc(Cl)c(-c3ccc(Cl)s3)n2)cc1 | binding, competition with immobilised ligand | 1 µM | 78 |
| Cc1cnn2ncc(-c3ccnc(N(C)C)n3)c2c1 | binding | 1 µM | 100 |
| CN(C)CC#Cc1ccc(OCCCc2sc(N3CCc4cccc(C(=O)Nc5nc6ccccc6s5)c4C3)nc2C(=O)O)c(F)c1 | cell-free assay, competition with immobilised ligand | 1 µM | 100 |
| CN(CCCC(F)(F)F)c1nccc(-c2cnn3ncccc23)n1 | binding | 1 µM | 88 |
| O=C(c1ccc(Nc2ncc(Cl)c(-c3ccc(Cl)s3)n2)cc1)N1CCC(N2CCCC2)CC1 | binding, competition with immobilised ligand | 1 µM | 90 |
| c1cncc(-c2cccc(Nc3nccc(NC4CCCCC4)n3)c2)c1 | binding, competition with immobilised ligand | 10 µM | 100 |
| C=CC(=O)N1CCC(C(=O)NCC(=O)N2CCN(c3nc(-c4cnc(N)nc4C(F)F)nc(N4CCOCC4)n3)CC2)CC1 | binding, competition with immobilised ligand | 1 µM | 98 |
| C[C@@H](c1ccc(-n2cnc3c(N)ncnc32)cc1)N1CCc2nn(C)c(Cc3ccccc3)c2C1=O | binding, competition with immobilised ligand | 0.1 µM | 100 |
| COc1cnc(Nc2cccc(S(N)(=O)=O)c2)nc1N1CCN(c2ccccc2)C(=O)C1 | binding, competition with immobilised ligand | 1 µM | 100 |
| CNCc1ccccc1-c1csc([C@H](C)Nc2nc(C)nc3cc(OC)c(OC)cc23)c1 | cell-free assay, competition with immobilised ligand | 1 µM | 100 |
